Source: ChEMBL document CHEMBL5653631, “A Potent and Selective ULK1 Inhibitor Suppresses Autophagy and Sensitizes Cancer Cells to Nutrient Stress” (iScience, 2018)

Tests used:
[1] = biological target: Insulin-like growth factor 1 receptor (Homo sapiens) (UniProt P08069); assay: Inhibition of human recombinant IGF1R at 40 nM related to control ULK1
[2] = biological target: Mitogen-activated protein kinase kinase kinase 9 (Homo sapiens) (UniProt P80192); assay: Inhibition of human recombinant MLK1 at 40 nM related to control ULK1
Chain of Mitogen-activated protein kinase kinase kinase 9 (Homo sapiens) (P80192 whole entry, looked up): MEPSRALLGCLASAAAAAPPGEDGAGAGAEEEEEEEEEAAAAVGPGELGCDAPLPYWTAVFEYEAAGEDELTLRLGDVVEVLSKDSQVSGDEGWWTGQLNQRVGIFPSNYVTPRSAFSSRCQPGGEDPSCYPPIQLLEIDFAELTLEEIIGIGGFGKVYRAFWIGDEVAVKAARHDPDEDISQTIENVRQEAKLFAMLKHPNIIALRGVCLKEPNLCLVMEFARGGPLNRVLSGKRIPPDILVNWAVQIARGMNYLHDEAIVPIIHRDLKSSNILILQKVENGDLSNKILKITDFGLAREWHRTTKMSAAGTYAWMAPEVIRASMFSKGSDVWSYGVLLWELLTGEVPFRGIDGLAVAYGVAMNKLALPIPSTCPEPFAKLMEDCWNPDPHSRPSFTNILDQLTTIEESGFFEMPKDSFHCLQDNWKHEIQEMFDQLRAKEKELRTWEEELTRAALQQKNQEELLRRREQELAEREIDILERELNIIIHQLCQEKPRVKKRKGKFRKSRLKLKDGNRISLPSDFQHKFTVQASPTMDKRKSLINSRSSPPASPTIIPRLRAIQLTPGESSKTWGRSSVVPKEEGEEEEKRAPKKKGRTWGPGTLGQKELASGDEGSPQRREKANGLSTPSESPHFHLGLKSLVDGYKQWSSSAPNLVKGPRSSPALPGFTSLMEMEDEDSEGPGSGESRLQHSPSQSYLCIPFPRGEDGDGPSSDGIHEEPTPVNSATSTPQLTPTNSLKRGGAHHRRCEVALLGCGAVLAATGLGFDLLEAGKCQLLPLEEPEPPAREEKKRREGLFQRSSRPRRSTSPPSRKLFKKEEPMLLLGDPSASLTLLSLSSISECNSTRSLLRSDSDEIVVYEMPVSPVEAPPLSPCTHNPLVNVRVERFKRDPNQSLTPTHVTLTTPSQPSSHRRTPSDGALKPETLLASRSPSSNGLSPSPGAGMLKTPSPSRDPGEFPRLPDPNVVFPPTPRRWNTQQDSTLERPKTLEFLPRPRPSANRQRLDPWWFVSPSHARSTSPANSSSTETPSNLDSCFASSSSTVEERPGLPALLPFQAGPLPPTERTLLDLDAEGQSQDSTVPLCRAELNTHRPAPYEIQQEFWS

[3] = biological target: Mitogen-activated protein kinase kinase kinase kinase 4 (Homo sapiens) (UniProt O95819); assay: Inhibition of human recombinant HGK at 40 nM in presence of ATP by radiometric assay relative to control
Chain of Mitogen-activated protein kinase kinase kinase kinase 4 (Homo sapiens) (O95819 2-1239 limits assumed): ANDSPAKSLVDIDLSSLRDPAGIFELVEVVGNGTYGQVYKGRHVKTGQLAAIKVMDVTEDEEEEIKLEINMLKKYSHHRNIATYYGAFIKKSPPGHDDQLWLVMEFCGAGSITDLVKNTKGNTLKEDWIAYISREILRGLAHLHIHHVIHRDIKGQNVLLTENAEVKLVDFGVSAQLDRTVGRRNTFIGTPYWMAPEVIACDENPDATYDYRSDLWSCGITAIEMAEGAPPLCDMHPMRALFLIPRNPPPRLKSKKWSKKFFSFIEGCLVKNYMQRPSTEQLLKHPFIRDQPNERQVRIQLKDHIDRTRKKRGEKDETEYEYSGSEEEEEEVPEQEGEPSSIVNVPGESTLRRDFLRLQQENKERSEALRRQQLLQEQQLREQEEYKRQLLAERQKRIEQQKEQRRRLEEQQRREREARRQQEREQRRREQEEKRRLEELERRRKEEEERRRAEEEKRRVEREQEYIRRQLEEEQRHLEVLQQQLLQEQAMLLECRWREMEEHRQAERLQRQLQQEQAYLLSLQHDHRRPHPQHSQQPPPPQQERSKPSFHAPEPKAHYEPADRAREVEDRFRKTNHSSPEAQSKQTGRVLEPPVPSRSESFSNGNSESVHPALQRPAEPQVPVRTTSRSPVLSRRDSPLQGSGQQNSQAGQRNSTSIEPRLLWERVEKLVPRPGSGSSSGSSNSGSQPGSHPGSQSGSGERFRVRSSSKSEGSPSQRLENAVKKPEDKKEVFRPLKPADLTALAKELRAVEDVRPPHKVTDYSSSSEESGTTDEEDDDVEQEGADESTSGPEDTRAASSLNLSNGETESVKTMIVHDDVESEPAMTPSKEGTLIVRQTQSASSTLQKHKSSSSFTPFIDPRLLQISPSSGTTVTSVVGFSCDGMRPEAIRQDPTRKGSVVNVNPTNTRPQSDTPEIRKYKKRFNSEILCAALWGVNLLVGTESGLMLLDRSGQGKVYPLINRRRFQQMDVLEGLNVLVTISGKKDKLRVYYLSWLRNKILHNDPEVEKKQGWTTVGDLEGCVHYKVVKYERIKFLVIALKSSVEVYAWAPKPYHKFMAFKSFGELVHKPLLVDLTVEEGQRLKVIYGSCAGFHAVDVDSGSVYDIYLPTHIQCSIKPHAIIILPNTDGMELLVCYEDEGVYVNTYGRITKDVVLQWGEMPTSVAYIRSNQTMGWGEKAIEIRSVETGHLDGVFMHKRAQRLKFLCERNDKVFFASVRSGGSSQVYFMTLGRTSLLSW

[4] = biological target: Fibroblast growth factor receptor 3 (Homo sapiens) (UniProt P22607); assay: Inhibition of human recombinant FGFR3 at 15 nM related to control ULK1
Chain of Fibroblast growth factor receptor 3 (Homo sapiens) (P22607 23-806 limits assumed): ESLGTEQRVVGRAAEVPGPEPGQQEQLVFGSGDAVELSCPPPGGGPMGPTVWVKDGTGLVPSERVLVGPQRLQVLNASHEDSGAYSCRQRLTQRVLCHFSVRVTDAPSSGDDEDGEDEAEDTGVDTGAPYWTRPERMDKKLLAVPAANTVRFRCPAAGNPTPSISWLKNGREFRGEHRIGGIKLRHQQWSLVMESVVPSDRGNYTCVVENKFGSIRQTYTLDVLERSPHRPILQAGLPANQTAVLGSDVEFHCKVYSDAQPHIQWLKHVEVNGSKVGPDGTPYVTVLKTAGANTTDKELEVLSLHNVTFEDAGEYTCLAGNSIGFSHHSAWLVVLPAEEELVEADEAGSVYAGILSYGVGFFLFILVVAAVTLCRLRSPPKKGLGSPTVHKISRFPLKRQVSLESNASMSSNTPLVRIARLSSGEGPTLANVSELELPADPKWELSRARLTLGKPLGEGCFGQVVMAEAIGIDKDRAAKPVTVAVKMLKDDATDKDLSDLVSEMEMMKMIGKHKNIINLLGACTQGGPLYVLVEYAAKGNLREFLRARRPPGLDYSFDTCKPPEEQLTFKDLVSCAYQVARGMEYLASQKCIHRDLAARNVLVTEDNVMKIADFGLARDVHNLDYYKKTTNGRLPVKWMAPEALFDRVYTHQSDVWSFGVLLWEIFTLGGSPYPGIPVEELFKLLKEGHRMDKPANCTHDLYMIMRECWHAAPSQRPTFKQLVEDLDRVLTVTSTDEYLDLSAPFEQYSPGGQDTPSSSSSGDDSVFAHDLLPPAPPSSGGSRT

[5] = biological target: Cyclin-dependent kinase 3 (Homo sapiens) (UniProt Q00526); assay: Inhibition of human recombinant CDK3 at 500 nM in presence of ATP by radiometric assay relative to control
Chain of Cyclin-dependent kinase 3 (Homo sapiens) (Q00526 whole entry, looked up): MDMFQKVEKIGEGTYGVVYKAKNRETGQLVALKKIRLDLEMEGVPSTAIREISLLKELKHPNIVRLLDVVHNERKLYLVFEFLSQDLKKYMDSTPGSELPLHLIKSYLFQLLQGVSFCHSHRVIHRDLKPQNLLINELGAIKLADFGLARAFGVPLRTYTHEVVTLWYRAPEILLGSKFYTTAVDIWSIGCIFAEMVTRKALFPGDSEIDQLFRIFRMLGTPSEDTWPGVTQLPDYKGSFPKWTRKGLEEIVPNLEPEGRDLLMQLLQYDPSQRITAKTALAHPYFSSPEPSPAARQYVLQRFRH

[6] = biological target: Platelet-derived growth factor receptor alpha (Homo sapiens) (UniProt P16234); assay: Inhibition of human recombinant PDGFRa at 500 nM related to control ULK1
[7] = biological target: T1, Serine/threonine-protein kinase BRSK1 (Homo sapiens) (UniProt Q8TDC3); assay: Inhibition of human recombinant BRSK1 at 500 nM in presence of ATP by radiometric assay relative to control
T1 sequence (whole entry): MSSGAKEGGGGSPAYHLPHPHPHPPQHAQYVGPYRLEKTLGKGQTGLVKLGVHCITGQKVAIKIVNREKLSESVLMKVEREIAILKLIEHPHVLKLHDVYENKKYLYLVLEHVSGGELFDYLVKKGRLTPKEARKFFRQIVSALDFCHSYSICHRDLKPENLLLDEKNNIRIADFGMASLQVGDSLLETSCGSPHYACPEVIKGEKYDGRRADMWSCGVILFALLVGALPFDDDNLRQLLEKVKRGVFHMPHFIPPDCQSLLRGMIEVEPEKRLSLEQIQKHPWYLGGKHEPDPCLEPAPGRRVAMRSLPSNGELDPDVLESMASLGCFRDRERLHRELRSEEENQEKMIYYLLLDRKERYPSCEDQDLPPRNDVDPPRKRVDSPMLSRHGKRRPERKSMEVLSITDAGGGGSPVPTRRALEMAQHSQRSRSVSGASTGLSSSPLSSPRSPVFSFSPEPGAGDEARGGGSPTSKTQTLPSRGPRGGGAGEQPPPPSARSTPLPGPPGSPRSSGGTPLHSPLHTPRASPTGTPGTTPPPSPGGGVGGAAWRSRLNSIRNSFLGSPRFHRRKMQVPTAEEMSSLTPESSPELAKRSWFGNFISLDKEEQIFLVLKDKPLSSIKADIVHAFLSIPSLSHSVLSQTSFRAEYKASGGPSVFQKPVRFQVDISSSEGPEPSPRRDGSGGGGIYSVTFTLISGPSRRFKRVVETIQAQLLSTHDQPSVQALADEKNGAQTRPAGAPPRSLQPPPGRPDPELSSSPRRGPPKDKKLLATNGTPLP
Method in brief: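 Recombinant human kinase panel (327 kinases) run as radiometric activity assays, each kinase in duplicate at one compound concentration. Activity remaining expressed relative to vehicle control; percent inhibition taken as 100% minus % activity remaining.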

[8] = biological target: T2, Mitogen-activated protein kinase kinase kinase 2 (Homo sapiens) (UniProt Q9Y2U5); assay: Inhibition of human recombinant MAP3K2 at 500 nM related to control ULK1
T2 sequence (whole entry): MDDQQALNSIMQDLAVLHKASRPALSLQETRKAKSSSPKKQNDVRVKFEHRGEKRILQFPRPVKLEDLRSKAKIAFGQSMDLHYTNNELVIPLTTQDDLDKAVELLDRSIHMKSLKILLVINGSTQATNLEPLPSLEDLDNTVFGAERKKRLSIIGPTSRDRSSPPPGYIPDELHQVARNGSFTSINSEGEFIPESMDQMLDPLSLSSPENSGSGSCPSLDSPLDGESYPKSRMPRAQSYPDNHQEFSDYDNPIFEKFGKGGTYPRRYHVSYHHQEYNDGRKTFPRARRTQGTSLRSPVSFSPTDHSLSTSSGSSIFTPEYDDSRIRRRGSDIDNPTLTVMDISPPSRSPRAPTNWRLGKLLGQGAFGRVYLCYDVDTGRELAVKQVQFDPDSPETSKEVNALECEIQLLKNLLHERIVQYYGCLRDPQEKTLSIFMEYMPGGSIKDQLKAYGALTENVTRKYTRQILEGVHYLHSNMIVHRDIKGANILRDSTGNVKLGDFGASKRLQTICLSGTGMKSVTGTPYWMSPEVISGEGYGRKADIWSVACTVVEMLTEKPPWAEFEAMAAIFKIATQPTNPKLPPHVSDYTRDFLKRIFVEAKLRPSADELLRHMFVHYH

[9] = biological target: Receptor-type tyrosine-protein kinase FLT3 (Homo sapiens) (UniProt P36888); assay: Inhibition of human recombinant FLT3 at 500 nM in presence of ATP by radiometric assay relative to control

Chain of Insulin-like growth factor 1 receptor (Homo sapiens) (P08069 31-736 limits assumed): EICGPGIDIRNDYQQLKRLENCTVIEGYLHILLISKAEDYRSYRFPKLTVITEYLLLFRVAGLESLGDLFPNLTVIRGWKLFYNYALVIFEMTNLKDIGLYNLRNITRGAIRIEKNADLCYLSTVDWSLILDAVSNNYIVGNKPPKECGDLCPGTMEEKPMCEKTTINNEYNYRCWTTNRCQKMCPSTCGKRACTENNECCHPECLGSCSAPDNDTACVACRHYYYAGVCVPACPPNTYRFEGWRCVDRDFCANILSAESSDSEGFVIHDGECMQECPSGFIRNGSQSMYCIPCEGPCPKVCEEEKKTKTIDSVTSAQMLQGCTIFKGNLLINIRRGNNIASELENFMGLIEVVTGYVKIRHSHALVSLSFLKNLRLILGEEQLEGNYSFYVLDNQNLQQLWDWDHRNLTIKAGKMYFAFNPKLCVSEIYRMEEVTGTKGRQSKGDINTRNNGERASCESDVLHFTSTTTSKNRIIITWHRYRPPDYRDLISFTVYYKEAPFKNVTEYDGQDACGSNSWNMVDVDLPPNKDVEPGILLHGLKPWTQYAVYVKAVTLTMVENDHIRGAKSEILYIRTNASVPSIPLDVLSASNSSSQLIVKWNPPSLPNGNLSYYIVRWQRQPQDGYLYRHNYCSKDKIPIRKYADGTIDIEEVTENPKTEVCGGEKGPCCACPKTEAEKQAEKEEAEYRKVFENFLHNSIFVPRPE
Chain of Insulin-like growth factor 1 receptor (Homo sapiens) (P08069 741-1367 limits assumed): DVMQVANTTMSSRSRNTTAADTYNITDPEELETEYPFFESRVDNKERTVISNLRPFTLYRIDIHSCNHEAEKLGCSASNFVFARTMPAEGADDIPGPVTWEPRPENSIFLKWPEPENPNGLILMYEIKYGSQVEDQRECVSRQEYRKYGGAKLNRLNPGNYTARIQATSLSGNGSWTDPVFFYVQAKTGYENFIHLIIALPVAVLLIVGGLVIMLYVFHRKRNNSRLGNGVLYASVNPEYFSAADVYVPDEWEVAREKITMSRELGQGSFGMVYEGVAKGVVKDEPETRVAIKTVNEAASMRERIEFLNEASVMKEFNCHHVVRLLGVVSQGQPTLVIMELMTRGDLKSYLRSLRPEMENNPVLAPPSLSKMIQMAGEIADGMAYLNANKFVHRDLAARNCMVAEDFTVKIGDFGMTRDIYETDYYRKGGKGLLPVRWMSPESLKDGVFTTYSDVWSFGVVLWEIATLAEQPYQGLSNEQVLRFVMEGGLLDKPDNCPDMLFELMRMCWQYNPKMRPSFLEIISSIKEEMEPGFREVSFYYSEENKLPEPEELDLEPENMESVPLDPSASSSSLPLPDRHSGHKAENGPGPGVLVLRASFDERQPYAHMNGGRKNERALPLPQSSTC

Structure (SMILES): O=C(N[C@@H](C1CC1)C(F)(F)F)c1cc(-c2cnn3cc(-c4ccc(F)cc4)cnc23)cs1
- fold change (FC) [1]: 0
- fold change (FC) [2]: 0.1
- inhibition [3]: 0%

Structure (SMILES): CC(C)[C@H](NC(=O)c1cc(-c2cnn3cc(-c4ccc(OCCN5CCCCC5)cc4)cnc23)cs1)C(F)(F)F
- fold change (FC) [4]: 0

Structure (SMILES): CNC(=O)c1ccccc1Oc1nc(Nc2cc(OC)c(OC)c(OC)c2)ncc1Br
- inhibition [5]: 1%
- fold change (FC) [6]: 0
- inhibition [7]: 2%
- fold change (FC) [8]: 0.04
- inhibition [9]: 57%
